Shown are actives, neighbours in structure and some others; about 1.8% of the full set was active somewhere.
HTRA1 inh: HTRA1 (human) protease inhibition | Q92743 | recombinant HTRA1, FP-rhodamine activity-based probe, fluorescence polarization | inhibition, % at 5.96 µM | hit rate 0.5% among 340,000 | AID 504803; in the data active means inhibition above about 36%
Fam108B inh: counter-screen for RBBP9 inhibitors: inhibitors of mouse Fam108B. inhibition, % at 9.51 µM. recombinant Fam108B, FP-Rh probe fluorescence polarization. hit rate 0.33% among 300,000;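 active means inhibition above the screen mean inhibition plus 3 SD, computed separately per campaign, cut at about 18% in these data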;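 further: inhibitors lower polarization as less probe binds the enzyme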
TCR-CD3 inh: human TCR-CD3 binding inhibition. hit rate 0.37% among 360,000. TAMRA-labeled TCR probe fluorescence, biochemical. inhibition, % at 9.4 µM; in the data active means inhibition above about 19%;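 further: recombinant mutant TCR 2C K166C tagged with TAMRA read by polarization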
PME-1 primary: PME-1 (human) inhibition | recombinant PME-1, FP-Rh probe fluorescence polarization | inhibition, % at 5.9 µM | hit rate 0.53% among 320,000;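 active means inhibition above the campaign mean of all compounds plus 3 SD, cut at about 26% in these data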;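 further: competitive labeling of PME-1 active site by serine hydrolase directed probe; inhibitors block probe labeling so polarization falls and inhibition rises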
Target sequence (Q9Y570 whole entry, looked up): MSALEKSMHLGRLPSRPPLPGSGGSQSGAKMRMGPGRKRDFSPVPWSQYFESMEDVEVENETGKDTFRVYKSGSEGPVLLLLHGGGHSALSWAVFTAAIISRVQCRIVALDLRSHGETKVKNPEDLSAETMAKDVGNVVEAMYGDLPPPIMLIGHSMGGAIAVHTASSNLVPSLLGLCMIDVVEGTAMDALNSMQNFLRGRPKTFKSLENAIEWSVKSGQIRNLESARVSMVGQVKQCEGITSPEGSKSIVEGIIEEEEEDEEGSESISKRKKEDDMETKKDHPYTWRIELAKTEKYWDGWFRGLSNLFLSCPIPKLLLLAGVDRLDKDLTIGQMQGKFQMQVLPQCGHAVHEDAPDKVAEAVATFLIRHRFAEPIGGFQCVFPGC
mABHD4 FP: ABHD4 (mouse) inhibition, primary FP screen; hit rate 0.54% among 370,000; inhibition, % at 8.92 µM; Q8VD66; purified mABHD4, FP-Rh probe fluorescence polarization;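 active means inhibition exceeding the mean over every tested compound plus 3 SD, cut at about 30% in these data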
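Test system: mouse ABHD4 enzyme, wild type. Reagent: FP-Rh fluorescent activity-based probe, added after compound pre-incubation. Timing: pre-incubation 45 min, probe exposure 60 min, at 25 °C. Technique: FP readout, ex 525 nm / em 598 nm. Benchmarks: high control S159A mutant with DMSO, low control median of compound wells.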
SIAE inh: human SIAE inhibition, primary screen; Q9HAT2; SIAE FP-Rh probe binding, fluorescence polarization; inhibition, % at 9.66 µM; hit rate 0.69% among 370,000;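 active means inhibition above a cutoff: mean of compounds within the control limits plus 3 SD of those, cut at about 17% in these data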
SIAE confirm: human SIAE inhibition, confirmation | shares compounds with SIAE inh | SIAE FP-Rh activity-based probe, fluorescence polarization | inhibition, % at 9.66 µM | hit rate 13% among 2,300;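 active means mean inhibition of the replicates above the hit cutoff set in the primary screen, cut at about 17% in these data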;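 further: inhibitors lower polarization as more probe stays unbound to SIAE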
A number is an active result; 0 = inactive; - = no result given.

SMILES	HTRA1 inh	Fam108B inh	TCR-CD3 inh	PME-1 primary	mABHD4 FP	SIAE inh	SIAE confirm
CC1CCCN(C(=O)c2ccc3c(c2)OCO3)C1 (configuration not stated)	0	0	0	0	0	0	-
COc1ccc(C(C)=NNc2ccc([N+](=O)[O-])cc2S(=O)(=O)Nc2ccccc2C(=O)O)c(OC)c1	0	-	0	-	0	0	-
CCOC(=O)[C@]12CCCC=C1N(Cc1cccc3ccccc13)C(=O)[C@H](CC(=O)N1CCN(C(=O)c3ccco3)CC1)C2	-	-	0	-	0	0	-
Cc1cccc(NC(=O)C(=O)NCC2CCCN2S(=O)(=O)c2cccs2)c1 (configuration not stated)	0	-	0	-	0	0	-
CCCCNC(=O)C1CC(=O)N(CCc2ccc(C)cc2)C1 (configuration not stated)	0	0	0	0	0	0	-
COc1cccc(Cn2cc(COC(=O)NCC(C)C)nn2)c1	-	-	-	-	0	0	-
C=CCNC(=O)c1ccc(-c2nc3ccccc3nc2-c2ccccc2)cc1	0	0	0	0	0	33	0
Cn1cc(S(=O)(=O)N2CCN(c3ccccc3)CC2)c(=O)n(C)c1=O	0	0	0	0	0	60.3	0
Cn1c(=O)c2cc(NC(=S)NC3CC3)ccc2n1Cc1ccc(F)cc1	-	-	0	-	0	18	0
CCOC(=O)C1=C(O)/C(=C\c2ccc(CNS(=O)(=O)c3ccc(Br)cc3)o2)N=C1C	0	0	0	0	0	18	0
CCCn1c(=N)n(CC(=O)c2ccco2)c2ccccc21	0	0	0	0	0	0	-
Cc1ccc(F)cc1C(=O)N(Cc1ccccn1)CC1CCCO1 (configuration not stated)	-	-	-	-	0	0	-
COC(=O)[C@]12C[C@H](CC(=O)NCc3ccc(C)o3)C(=O)N(CCc3ccc(OC)c(OC)c3)C1=C[C@H](C1CCCC1)O[C@@H]2C	-	-	-	-	0	0	-
O=C(NNc1ccccc1C(F)(F)F)c1sccc1Br	0	0	0	0	0	25	0
COc1cccc(CN(C)C[C@@H]2OCc3cnnn3CCCC(=O)N([C@H](C)CO)C[C@H]2C)c1	0	-	0	-	0	0	-
COc1cccc(-c2nnc(-c3ccc4ccccc4c3)o2)c1	0	-	0	-	0	0	-
CCOC(=O)c1c2c3c(cccc3[nH]c1=O)C(=O)c1ccccc1-2	0	0	0	0	0	0	-
[O-]/C(=C(\C(=S)Nc1cccc2ccccc12)[n+]1ccccc1)c1ccc(Cl)s1	0	0	0	0	0	0	-
CCc1ccc(NC(=O)Nc2ccc3c(c2)N(C)C(=O)CS3)cc1	0	0	0	0	0	24	0
CCc1nnc(NC(=O)CSc2nc3c([nH]c4ccccc43)c(=O)n2CCOC)s1	0	0	0	0	0	18	0
Cc1ccc(S(=O)(=O)N2CCCC2C(c2ccccc2O)c2cn(C)c3ccccc23)cc1 (configuration not stated)	-	-	-	-	0	0	-
O=C1C=C(OCCF)CC(c2ccc(Br)cc2)O1 (configuration not stated)	-	-	0	-	0	0	-
O=C(Nc1ccc2oc(-c3ccccc3)nc2c1)c1ccc2c(c1)OCCO2	0	0	0	0	0	0	-
N#Cc1ccccc1CSc1nc(O)cc(=O)[nH]1	0	0	0	0	0	17	0
O=C(OC12CCCN(C1)/C(=C/c1cccc(Cl)c1)C2)c1ccco1 (configuration not stated)	-	-	-	-	0	0	-
SMILES	HTRA1 inh	Fam108B inh	TCR-CD3 inh	PME-1 primary	mABHD4 FP	SIAE inh	SIAE confirm
CC1=NN(c2cccc([N+](=O)[O-])c2)C(=O)C1	0	0	0	0	0	17.3	0
COc1ccc(Oc2cn[nH]c2-c2ccc(O)cc2O)cc1	0	0	0	0	0	19	0
c1ccc(CNC2CCC23CCC(c2ccccc2)CC3)cc1 (configuration not stated)	-	-	-	-	0	0	-
Cn1c(=O)c2cc(NC(=S)NCc3ccccc3F)ccc2n1Cc1ccc(F)cc1	-	-	0	-	0	0	-
COc1ccc(-c2csc(N3CCN(c4cc(C)nc5ccccc45)CC3)n2)cc1OC	0	0	0	0	0	20	0
CCOC(=O)c1c(NC(=O)c2ccoc2C)sc2c1CCC2	0	0	0	0	0	24.1	0
Cc1ccccc1Cn1c2ccccc2c2cnn(CC(=O)NCc3ccccn3)c(=O)c21	0	0	0	0	0	20	0
S=c1[nH]nc(-c2ccncc2)n1/N=C/C=C/c1ccco1	0	0	0	0	0	19	0
O=C(Nc1nc2c(Br)cccc2s1)c1ccc2c(c1)OCCO2	-	-	-	-	0	22	0
Cc1ccc(C2=CC(=O)C[C@H](c3ccc(Cl)cc3)C2)cc1	0	-	-	0	-	-	-
Cc1c(C)n(CCc2ccccc2)c2ncnc(NCCCO)c12	0	0	0	0	0	18	0
CCn1c(SCC(=O)Nc2cccc(C)c2)nc2ccccc2c1=O	0	0	0	0	0	0	-
COc1ccc(NC(=O)CN(C)C(=O)CCSc2ccc(F)cc2)cc1	0	-	0	-	0	19	0
COc1cccc(N2CCN(c3ncnc4c3[nH]c3ccc(F)cc34)CC2C)c1 (configuration not stated)	0	0	0	28	0	19	0
O=C(COC(=O)Cc1ccc(Br)cc1)Nc1ccc(Cl)cn1	0	-	0	-	0	0	-
CCc1nnc(NC(=O)CSc2nc3c(cc2C#N)CCCC3)s1	0	0	0	0	0	0	-
CCOc1ccc(C=Nn2c(-c3ccc(F)cc3)n[nH]c2=S)cc1	-	-	-	-	0	0	-
CCOC(=O)C1=CCN(S(=O)(=O)c2ccccc2F)C1c1ccc(Cl)c(Cl)c1 (configuration not stated)	-	-	0	-	0	0	-
CCn1c(-c2ccccc2)csc1=Nc1ccc(O)cc1	0	0	0	0	0	25.3	0
CC(=O)C1(C(=O)NCc2ccccc2)CC(c2ccccc2C(F)(F)F)=NO1 (configuration not stated)	-	-	-	-	0	0	-
CC(=O)c1ccc2c(c1)C1C=CCC1C(C(=O)O)N2 (configuration not stated)	-	-	49	-	70	34	0
COc1ccc(N2CCN(c3ncnc4scc(-c5ccc(F)cc5)c34)CC2)cc1	0	0	0	0	0	0	-
CCC1CCC2(CC1)NC(=O)N(CC(=O)NCc1ccccc1Cl)C2=O (configuration not stated)	0	-	0	-	0	17	0
CCc1ccc(NC(=O)[C@H](C)NC(=O)C2CCN(C(=O)[C@@H](N)Cc3ccccc3)CC2)cc1	0	0	-	0	-	-	-
COC(=O)C1CN(Cc2cn(Cc3ccc(OC)cc3)nn2)CCS(=O)(=O)N1Cc1ccc(OC)cc1 (configuration not stated)	-	-	-	-	0	0	-
CN(C)c1cccc2c(S(=O)(=O)NC(=O)[C@H]3O[C@@H](n4cnc5c(N)ncnc54)[C@H](O)[C@@H]3O)cccc12	-	-	0	-	0	55.8	53.0
COc1ccc(N(C(=O)CNC(=O)c2ccco2)C(C(=O)NCC2CCCO2)c2ccccc2)cc1 (configuration not stated)	0	0	0	0	0	0	-

Source: PubChem BioAssay (The Scripps Research Institute Molecular Screening Center)
